Reference: article PMC6682128 (ACS Omega, 2019)

How the values were obtained:
Cytotoxicity assay [1] = assay type: cell-based; details: human
Procedure, shortened: (§1)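 Replicon cells (Huh5-2, Huh7.5-3a or Huh7.5-4a) were seeded at 10^4 per well and grown 24 h in complete DMEM. They were then exposed for three days to serial dilutions of test compound or DMSO solvent. Lysates were assayed for ATP by chemiluminescence, normalised to Bradford total protein. CC50 was obtained by nonlinear regression against log concentration.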

[2] = system: Huh7.5-4a (ED43) replicon cells; experiment: Cytotoxicity assay; assay type: cell-based, human; details: ATP levels
Procedure, shortened: as §1

HCV NS5A (Con1) = assay type: cell-based, Hepatitis C virus; details: Huh5-2 cells
[3] = system: HCV genotype 1b (+) strand RNA; experiment: HCV RNA quantification by RT-qPCR in Huh5-2 replicon cells; assay type: cell-based, Hepatitis C virus; details: 0.05 nM compound, Huh5-2 cells, normalized to YWHAZ
Cytotoxicity assay [4] = assay type: cell-based; details: human, Huh7.5-3a (S52) replicon cells
Procedure, shortened: as §1

[5] = system: HCV genotype 1b (strain Con1) replicon; experiment: HCV genotype 1b replicon luciferase assay in Huh5-2 cells; assay type: cell-based, Hepatitis C virus; details: EC50 comparison

SMILES	CC50 at 3 days (Cytotoxicity assay [1]) [µM]	also measured
CCOC(=O)N[C@@H](CC(C)C)C(=O)N1CCC[C@H]1C(=O)Nc1cccc(C#CC#Cc2cccc(NC(=O)[C@@H]3CCCN3C(=O)[C@H](CC(C)C)NC(=O)OCC)c2)c1 [2f, Diethyl((2S,2′S)-((2S,2′S)-(((buta-1,3-diyne-1,4-diylbis(3,1-phenylene))bis(azanediyl))bis(carbonyl))bis(pyrrolidine-2,1-diyl))bis(4-methyl-1-oxopentane-1,2-diyl))dicarbamate]	> 200	CC50, genotype 4a (ED43) [2]: >200 000 nM; cell viability (nuclei staining with propidium iodide) (HCV NS5A (Con1); 0.5 and 0.05 nM): not affected; NS5A protein levels by indirect immunofluorescence (HCV NS5A (Con1); highest compound concentration used (0.5 nM)): almost undetectable levels; HCV RNA replication reduced to (relative to control) [3]: ~90%; CC50 at 3 days (Cytotoxicity assay [4]): > 200 µM
CCOC(=O)N[C@@H](C(=O)N1CCC[C@H]1C(=O)Nc1cccc(C#CC#Cc2cccc(NC(=O)[C@@H]3CCCN3C(=O)[C@H](NC(=O)OCC)C(C)C)c2)c1)C(C)C [2n, Diethyl((2R,2′R)-((2S,2′S)-(((buta-1,3-diyne-1,4-diylbis(3,1-phenylene))bis(azanediyl))bis(carbonyl))bis(pyrrolidine-2,1-diyl))bis(3-methyl-1-oxobutane-1,2-diyl))dicarbamate]	> 20	fold more active than 2b [5]: about 6 fold
CC(C)[C@H](NC(=O)OCc1ccccc1)C(=O)N1CCC[C@H]1C(=O)Nc1cccc(C#CC#Cc2cccc(NC(=O)[C@@H]3CCCN3C(=O)[C@@H](NC(=O)OCc3ccccc3)C(C)C)c2)c1 [2e, Dibenzyl((2S,2′S)-((2S,2′S)-(((buta-1,3-diyne-1,4-diylbis(3,1-phenylene))bis(azanediyl))bis(carbonyl))bis(pyrrolidine-2,1-diyl))bis(3-methyl-1-oxobutane-1,2-diyl))dicarbamate]	> 10	fold less active than 2b [5]: 22 fold
COC(=O)N[C@H](CC(C)C)C(=O)N1CCC[C@H]1C(=O)Nc1cccc(C#CC#Cc2cccc(NC(=O)[C@@H]3CCCN3C(=O)[C@@H](CC(C)C)NC(=O)OC)c2)c1 [2p, Dimethyl((2R,2′R)-((2S,2′S)-(((buta-1,3-diyne-1,4-diylbis(3,1-phenylene))bis(azanediyl))bis(carbonyl))bis(pyrrolidine-2,1-diyl))bis(4-methyl-1-oxopentane-1,2-diyl))dicarbamate]	> 200	fold more active than 2o [5]: about 3 × 10^5 fold; CC50, genotype 4a (ED43) [2]: >200 000 nM; CC50 at 3 days (Cytotoxicity assay [4]): > 200 µM
CC(C)[C@H](NC(=O)OCc1ccccc1)C(=O)N1CCC[C@H]1C(=O)Nc1ccc(C#CC#Cc2ccc(NC(=O)[C@@H]3CCCN3C(=O)[C@@H](NC(=O)OCc3ccccc3)C(C)C)cc2)cc1 [1e, Dibenzyl((2S,2′S)-((2S,2′S)-(((buta-1,3-diyne-1,4-diylbis(4,1-phenylene))bis(azanediyl))bis(carbonyl))bis(pyrrolidine-2,1-diyl))bis(3-methyl-1-oxobutane-1,2-diyl))dicarbamate]	> 20	fold less active than compound 1b [5]: 28 fold
COC(=O)N[C@H](C(=O)N1CCC[C@H]1C(=O)Nc1cccc(C#CC#Cc2cccc(NC(=O)[C@@H]3CCCN3C(=O)[C@@H](NC(=O)OC)C(C)C)c2)c1)C(C)C [2a, Dimethyl((2S,2′S)-((2S,2′S)-(((buta-1,3-diyne-1,4-diylbis(3,1-phenylene))bis(azanediyl))bis(carbonyl))bis(pyrrolidine-2,1-diyl))bis(3-methyl-1-oxobutane-1,2-diyl))dicarbamate]	> 200	CC50, genotype 4a (ED43) [2]: >200 000 nM; CC50 at 3 days (Cytotoxicity assay [4]): > 200 µM
COC(=O)N[C@H](C(=O)N1CCC[C@H]1c1nc(-c2ccc(-c3ccc(-c4c[nH]c([C@@H]5CCCN5C(=O)[C@@H](NC(=O)OC)C(C)C)n4)cc3)cc2)c[nH]1)C(C)C [daclatasvir, reference compound]	17.7	CC50, genotype 4a (ED43) [2]: 17 700 nM; CC50 at 3 days (Cytotoxicity assay [4]): 17.7 µM
CC(C)COC(=O)N[C@H](C(=O)N1CCC[C@H]1C(=O)Nc1cccc(C#CC#Cc2cccc(NC(=O)[C@@H]3CCCN3C(=O)[C@@H](NC(=O)OCC(C)C)C(C)C)c2)c1)C(C)C [2d, Diisobutyl((2S,2′S)-((2S,2′S)-(((buta-1,3-diyne-1,4-diylbis(3,1-phenylene))bis(azanediyl))bis(carbonyl))bis(pyrrolidine-2,1-diyl))bis(3-methyl-1-oxobutane-1,2-diyl))dicarbamate]	> 20	–
CCOC(=O)N[C@@H](CC(C)C)C(=O)N1CCC[C@@H]1C(=O)Nc1cccc(C#CC#Cc2cccc(NC(=O)[C@H]3CCCN3C(=O)[C@H](CC(C)C)NC(=O)OCC)c2)c1 [2l, Diethyl((2S,2′S)-((2R,2′R)-(((buta-1,3-diyne-1,4-diylbis(3,1-phenylene))bis(azanediyl))bis(carbonyl))bis(pyrrolidine-2,1-diyl))bis(4-methyl-1-oxopentane-1,2-diyl))dicarbamate]	> 10	–
CCOC(=O)N[C@H](C(=O)N1CCC[C@H]1C(=O)Nc1ccc(C#CC#Cc2ccc(NC(=O)[C@@H]3CCCN3C(=O)[C@@H](NC(=O)OCC)C(C)C)cc2)cc1)C(C)C [1b, Diethyl((2S,2′S)-((2S,2′S)-(((buta-1,3-diyne-1,4-diylbis(4,1-phenylene))bis(azanediyl))bis(carbonyl))bis(pyrrolidine-2,1-diyl))bis(3-methyl-1-oxobutane-1,2-diyl))dicarbamate]	2.58	fold more active than compound 1n [5]: 3 fold
CCOC(=O)N[C@H](CC(C)C)C(=O)N1CCC[C@@H]1C(=O)Nc1ccc(C#CC#Cc2ccc(NC(=O)[C@H]3CCCN3C(=O)[C@@H](CC(C)C)NC(=O)OCC)cc2)cc1 [1m, Diethyl((2R,2′R)-((2R,2′R)-(((buta-1,3-diyne-1,4-diylbis(4,1-phenylene))bis(azanediyl))bis(carbonyl))bis(pyrrolidine-2,1-diyl))bis(4-methyl-1-oxopentane-1,2-diyl))dicarbamate]	> 10	–
COC(=O)N[C@H](C(=O)N1CCC[C@H]1C(=O)Nc1ccc(C#CC#Cc2ccc(NC(=O)[C@@H]3CCCN3C(=O)[C@@H](NC(=O)OC)C(C)C)cc2)cc1)C(C)C [1a, Dimethyl((2S,2′S)-((2S,2′S)-(((buta-1,3-diyne-1,4-diylbis(4,1-phenylene))bis(azanediyl))bis(carbonyl))bis(pyrrolidine-2,1-diyl))bis(3-methyl-1-oxobutane-1,2-diyl))dicarbamate]	11	–
CCOC(=O)N[C@@H](C(=O)N1CCC[C@H]1C(=O)Nc1ccc(C#CC#Cc2ccc(NC(=O)[C@@H]3CCCN3C(=O)[C@H](NC(=O)OCC)C(C)C)cc2)cc1)C(C)C [1n, Diethyl((2R,2′R)-((2S,2′S)-(((buta-1,3-diyne-1,4-diylbis(4,1-phenylene))bis(azanediyl))bis(carbonyl))bis(pyrrolidine-2,1-diyl))bis(3-methyl-1-oxobutane-1,2-diyl))dicarbamate]	70.6	–
CCOC(=O)N[C@H](CC(C)C)C(=O)N1CCC[C@@H]1C(=O)Nc1cccc(C#CC#Cc2cccc(NC(=O)[C@H]3CCCN3C(=O)[C@@H](CC(C)C)NC(=O)OCC)c2)c1 [2m, Diethyl((2R,2′R)-((2R,2′R)-(((buta-1,3-diyne-1,4-diylbis(3,1-phenylene))bis(azanediyl))bis(carbonyl))bis(pyrrolidine-2,1-diyl))bis(4-methyl-1-oxopentane-1,2-diyl))dicarbamate]	> 10	–
CCOC(=O)N[C@@H](C(=O)N1CCC[C@@H]1C(=O)Nc1cccc(C#CC#Cc2cccc(NC(=O)[C@H]3CCCN3C(=O)[C@H](NC(=O)OCC)C(C)C)c2)c1)C(C)C [2k, Diethyl((2R,2′R)-((2R,2′R)-(((buta-1,3-diyne-1,4-diylbis(3,1-phenylene))bis(azanediyl))bis(carbonyl))bis(pyrrolidine-2,1-diyl))bis(3-methyl-1-oxobutane-1,2-diyl))dicarbamate]	> 10	–
CCC(C)[C@H](NC(=O)OCc1ccccc1)C(=O)N1CCC[C@H]1C(=O)Nc1ccc(C#CC#Cc2ccc(NC(=O)[C@@H]3CCCN3C(=O)[C@@H](NC(=O)OCc3ccccc3)C(C)CC)cc2)cc1 (stereo partly drawn) [1p, Dibenzyl((2S,2′S)-((2S,2′S)-(((buta-1,3-diyne-1,4-diylbis(4,1-phenylene))bis(azanediyl))bis(carbonyl))bis(pyrrolidine-2,1-diyl))bis(3-methyl-1-oxopentane-1,2-diyl))dicarbamate]	> 10	–
CC(C)COC(=O)N[C@H](C(=O)N1CCC[C@H]1C(=O)Nc1ccc(C#CC#Cc2ccc(NC(=O)[C@@H]3CCCN3C(=O)[C@@H](NC(=O)OCC(C)C)C(C)C)cc2)cc1)C(C)C [1d, Diisobutyl((2S,2′S)-((2S,2′S)-(((buta-1,3-diyne-1,4-diylbis(4,1-phenylene))bis(azanediyl))bis(carbonyl))bis(pyrrolidine-2,1-diyl))bis(3-methyl-1-oxobutane-1,2-diyl))dicarbamate]	> 10	–
CCOC(=O)N[C@@H](C(=O)N1CCC[C@@H]1C(=O)Nc1ccc(C#CC#Cc2ccc(NC(=O)[C@H]3CCCN3C(=O)[C@H](NC(=O)OCC)C(C)C)cc2)cc1)C(C)C [1k, Diethyl((2R,2′R)-((2R,2′R)-(((buta-1,3-diyne-1,4-diylbis(4,1-phenylene))bis(azanediyl))bis(carbonyl))bis(pyrrolidine-2,1-diyl))bis(3-methyl-1-oxobutane-1,2-diyl))dicarbamate]	> 10	–
